The source made the active and inactive calls. The calls are words filed in the database; no cut-off is given here.
Key:
[1] = tested on: Rattus norvegicus; assay: Analgesic activity in ip dosed Charles River rat by tail flick test; type: functional
Outline: (§1)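 Dosed intraperitoneally as aqueous solutions or Tween-80 suspensions to groups of six or ten rats. Doses expressed as mg base/kg. Read-out recorded as the number of rats showing analgesia over the number tested at each dose.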

[2] = organism: Rattus norvegicus; assay: Analgesic activity in Charles River rat by tail flick test relative to morphine; type: functional
Outline: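 Rats (groups of six or ten) dosed ip in aqueous solution or Tween-80 suspension, with doses as mg base/kg. Potency expressed relative to morphine, which was taken as unity. Some estimates were based on two doses.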

[3] = tested on: Rattus norvegicus; assay: Analgesic activity in Charles River rat at 50 mg/kg, ip by tail flick test; type: functional, organism-based; set-up: dose 50 mg/kg; outline: as §1
[4] = tested on: Rattus norvegicus; assay: Analgesic activity in po dosed Charles River rat by tail flick test; type: functional
Outline: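 Oral dosing of rats, with doses calculated as mg base/kg. Read-out recorded as the number of rats showing analgesia over the number tested.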

[5] = tested on: Rattus norvegicus; assay: Analgesic activity in Charles River rat at 25 mg/kg, ip by tail flick test; type: functional, organism-based; set-up: dose 25 mg/kg; outline: as §1

SMILES	ED50 [1] [mg/kg]	Ratio [2]	Activity [3]	ED50 [4] [mg/kg]	Activity [5]
Br.C[C@@]12CCCCC(Cc3ccc(O)cc31)[C@@H]2N	7.4	0.6			
COc1ccc2c(c1)[C@@]1(C)CCCCCC(C2)[C@@H]1N.Cl	10	0.44			
CC[C@@]12CC=CCC(Cc3ccc(OC)cc31)[C@@H]2N(C)C.Cl	50		inactive		
CC(=O)Oc1ccc2c(c1)[C@@]1(C)CCCCC(C2)[C@@H]1N.Cl	10	0.44		40	
COc1ccc2c(c1)[C@@]1(C)Cc3ccccc3CCC(C2)C1N.O=C(O)/C=C/C(=O)O (some centres undefined)	25				inactive
CC[C@@]12Cc3ccccc3CC(Cc3ccc(OC)cc31)C2N.Cl (some centres undefined)	50				
CC[C@@]12CC=CCC(Cc3ccc(OC)cc31)[C@@H]2NC.I	25				
COc1ccc2c(c1)[C@@]1(C)Cc3ccccc3CC(C2)C1N.Cl (some centres undefined)	14.5	0.31			
COc1ccc2c(c1)[C@@]1(C)CCCCCC(C2)[C@@H]1[N+](C)(C)[O-].Cl	10	0.44		16.5	
C[C@@]12CCCCC(Cc3ccc(OC(=O)C4CC4)cc31)[C@@H]2N.Cl	5.5	0.81		16.5	
C[C@@]12CC=CCC(Cc3ccc(O)cc31)[C@@H]2N.Cl	6.25	1.26			
CC[C@@]12CC=CCC(Cc3ccc(OC)cc31)[C@@H]2N.Cl	4.2	1.05		6.25	
COc1ccc2c(c1)[C@@]1(C)CC=CCC(C2)[C@@H]1N(C)C.Cl	50		inactive		
CCC(=O)O[C@](Cc1ccccc1)(c1ccccc1)[C@H](C)CN(C)C [PROPOXYPHENE]	10.4				
Br.C[C@@]12Cc3ccccc3CCC(Cc3ccc(O)cc31)C2N (some centres undefined)	25				
CC[C@@]12CC=CCC(Cc3ccc(O)cc31)[C@@H]2N	1.75	2.53		6.25	
CN1CC[C@]23c4c5ccc(O)c4O[C@H]2[C@@H](O)C=C[C@H]3[C@H]1C5 [MORPHINE]		1			
COc1ccc2c(c1)[C@@]1(C)CC=CCC(C2)[C@@H]1N.Cl	16.5	0.27		6.25	
Br.C[C@@]12Cc3ccccc3CC(Cc3ccc(O)cc31)C2N (some centres undefined)	12.5	0.35			

From ChEMBL document CHEMBL3272234, “Analgesic agents. 3. New bridged aminotetralins” (1976)
